High-throughput results deposited in PubChem BioAssay by The Scripps Research Institute Molecular Screening Center.
Compounds with a hit are over-represented: about 4.7% of the library has one in this group of screens.
m5-HT2A agonist: activates the mouse 5-HT2A serotonin receptor. P35363. CHO-K1 mHTR2A beta-arrestin complementation, luminescence; percent of 30 µM serotonin response. activation, % at 7.6 µM. 360,000 tested, 0.66% active. AID 624169;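 active = activation above a run cutoff, the mean activation of all tested compounds plus 3 SD, cut at about 14% in these data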
Target sequence (P35363 whole entry, looked up): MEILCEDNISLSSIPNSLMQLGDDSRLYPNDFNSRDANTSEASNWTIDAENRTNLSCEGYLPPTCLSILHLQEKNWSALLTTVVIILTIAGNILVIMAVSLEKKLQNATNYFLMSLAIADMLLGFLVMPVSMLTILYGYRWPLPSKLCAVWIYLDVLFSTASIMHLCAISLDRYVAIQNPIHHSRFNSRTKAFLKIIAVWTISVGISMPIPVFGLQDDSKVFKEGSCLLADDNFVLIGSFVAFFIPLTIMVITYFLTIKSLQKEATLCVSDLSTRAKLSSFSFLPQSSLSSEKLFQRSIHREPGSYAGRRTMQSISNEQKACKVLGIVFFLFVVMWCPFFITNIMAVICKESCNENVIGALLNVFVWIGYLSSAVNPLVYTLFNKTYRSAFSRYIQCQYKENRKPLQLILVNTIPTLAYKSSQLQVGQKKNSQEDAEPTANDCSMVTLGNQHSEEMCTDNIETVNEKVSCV
AHR activator: activates the human aryl hydrocarbon receptor; P35869; AHR-responsive luciferase reporter cells, luminescence; activation, % at 5 µM; 320,000 tested, 2.5% active; AID 2796; in the data active = activation above about 47%
FXN GAA850 act: increases GAA850 frataxin promoter reporter activity | HEK293 lucGAA850 FXN promoter luciferase reporter, 24 h; percent of 10 µM SAHA response | 360,000 tested, 0.56% active | activation, % at 6 µM | AID 540364;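 active = activation above the average of all compounds screened plus 3 SD, cutoff fixed separately per campaign, cut at about 7.5% in these data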
MC4R antagonist: human MC4R antagonism in cAMP assay; P32245; MC4R-expressing cells, MTII-stimulated cAMP, LANCE TR-FRET; inhibition, % at 6.5 µM; 360,000 tested, 0.48% active;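 active = inhibition above its plate's cutoff, the mean of tested wells on that plate plus 3 SD, cut at about 29% in these data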
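System: U2OS cells stably expressing human melanocortin 4 receptor (MC4R). Reagent: Melanotan II challenge after compound preincubation. Doses: 6.5 µM. Times: 30-min compound, 1-h challenge, 1-h detection, room temperature. Measured by: TR-FRET with Eu-cAMP and labeled anti-cAMP, 671 nm. Replicates: singlicate.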
MC4R ag barr: human MC4R agonism via beta-arrestin. P32245. U2OS MC4R beta-arrestin complementation, luminescence; percent of melanotan II response, DMSO zero. activation, % at 8.9 µM. 360,000 tested, 0.98% active. AID 540308;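 active = activation above a per-plate cutoff, the mean activation of sample wells on that plate plus 3 SD, cut at about 8% in these data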
Numbers stand for hits.

COC1OC(c2ccccc2)=C(c2ccc(C(N)=O)cc2)c2ccc(F)cc21 (centres undefined) was read as m5-HT2A agonist inactive.
Screening O=C(N/N=C/c1c[nH]c2ccccc12)c1cccc(Cl)c1 returned m5-HT2A agonist inactive, AHR activator 52, FXN GAA850 act inactive, MC4R antagonist inactive and MC4R ag barr inactive.
C=CCNc1nc(NCCOc2ccccc2Cl)c2sc(-c3ccccc3)cc2n1 was read as m5-HT2A agonist inactive, FXN GAA850 act inactive, MC4R antagonist inactive and MC4R ag barr inactive.
`Cc1onc(-c2ccccc2)c1C(=O)NCCc1ccc(S(N)(=O)=O)cc1` gave m5-HT2A agonist inactive, AHR activator 76.0, FXN GAA850 act inactive, MC4R antagonist inactive and MC4R ag barr inactive.
`Cc1cnc(C(=O)OCC(=O)c2ccc[nH]2)cn1` gave m5-HT2A agonist inactive, AHR activator inactive, FXN GAA850 act inactive, MC4R antagonist inactive and MC4R ag barr inactive.
Screening CCOc1ccc(NC(=O)CCSc2nnc(C)s2)cc1 returned m5-HT2A agonist inactive, AHR activator inactive, FXN GAA850 act inactive, MC4R antagonist inactive and MC4R ag barr inactive.
`O=C(CSc1nnc(-c2ccc(F)cc2)c2ccccc12)NCC1CCCO1` (centres undefined) gave m5-HT2A agonist inactive, AHR activator inactive, FXN GAA850 act 8.8, MC4R antagonist inactive and MC4R ag barr inactive.
ClCc1csc(N/N=C/c2cccs2)n1 was read as AHR activator inactive.
O=C(CSc1nnc(-c2ccncc2)n1Cc1ccco1)Nc1nc(-c2ccccc2)cs1 was read as m5-HT2A agonist inactive, AHR activator 47.7, FXN GAA850 act inactive, MC4R antagonist inactive and MC4R ag barr inactive.
`Cc1ccc(C(=O)CCS(=O)(=O)c2ccc(Br)cc2)cc1` gave m5-HT2A agonist inactive, AHR activator inactive, FXN GAA850 act inactive, MC4R antagonist inactive and MC4R ag barr inactive.
`O=c1[nH]c(/C=C/c2ccc(OC(F)F)cc2)nc2c1cnn2-c1ccccc1` gave m5-HT2A agonist inactive, AHR activator 75.3, FXN GAA850 act inactive, MC4R antagonist inactive and MC4R ag barr inactive.
CC(=O)c1cccc(-c2ccnc3c2CC(C(=O)Nc2cccc(C(F)(F)F)c2)O3)c1 (centres undefined) was read as m5-HT2A agonist inactive, FXN GAA850 act inactive, MC4R antagonist inactive and MC4R ag barr inactive.
COC(=O)[C@]12CCCCC=C1N(CCC1=CCCCC1)C(=O)[C@H](CC(=O)N1CCOCC1)C2 was read as m5-HT2A agonist inactive.
N#Cc1ccc(C(=O)N2CCCCC2c2cc(C(=O)Nc3ccccc3Cl)no2)cc1 (centres undefined) was read as m5-HT2A agonist inactive, FXN GAA850 act inactive, MC4R antagonist inactive and MC4R ag barr inactive.
`OCc1c[nH]c2ccccc12` gave m5-HT2A agonist inactive, AHR activator 53.0, FXN GAA850 act inactive, MC4R antagonist inactive and MC4R ag barr inactive.
For COc1ccc(S(=O)(=O)Cc2ccc(C(=O)N3CCCC3)o2)cc1 the results were m5-HT2A agonist inactive, AHR activator inactive, FXN GAA850 act inactive, MC4R antagonist inactive and MC4R ag barr inactive.
`Cc1ccccc1NC(=O)/C(C#N)=C/c1ccsc1` gave m5-HT2A agonist inactive, AHR activator 70, FXN GAA850 act inactive, MC4R antagonist inactive and MC4R ag barr inactive.
For Cc1nc(N/N=C\c2ccc3c(c2)OCO3)sc1C the results were m5-HT2A agonist inactive, AHR activator 75, FXN GAA850 act inactive, MC4R antagonist inactive and MC4R ag barr inactive.
`Nc1ccccc1-n1cccc1` gave m5-HT2A agonist inactive, AHR activator 56, FXN GAA850 act inactive, MC4R antagonist inactive and MC4R ag barr inactive.
Screening Cc1ccc2[nH]c3c(N4CCN(Cc5ccccc5)CC4)ncnc3c2c1 returned m5-HT2A agonist inactive, AHR activator 65, FXN GAA850 act inactive, MC4R antagonist inactive and MC4R ag barr inactive.
O=c1[nH]nnc2c1ncn2C1OC(CO)C(O)C1O (centres undefined) was read as m5-HT2A agonist inactive.
`Cc1cccc2c(N=O)c(O)n(CCc3ccccc3)c12` gave m5-HT2A agonist inactive, AHR activator 67, FXN GAA850 act inactive, MC4R antagonist inactive and MC4R ag barr inactive.
For Cc1nn(-c2ccc(Cl)cc2)c(N)c1C(O)(CSc1nccn1C)C(F)(F)F (centres undefined) the results were m5-HT2A agonist inactive, AHR activator 48.0, FXN GAA850 act inactive, MC4R antagonist inactive and MC4R ag barr inactive.
For Cc1ccc(OCCCn2ccnc2)cc1C the results were m5-HT2A agonist inactive, AHR activator inactive, FXN GAA850 act inactive, MC4R antagonist inactive and MC4R ag barr inactive.
CCN(C[C@H]1N[C@@](Cc2ccccc2)(C(=O)OC)[C@H]2C(=O)N(Cc3ccccc3)C(=O)[C@@H]12)C(=O)Nc1ccc(C)cc1 was read as m5-HT2A agonist inactive, AHR activator inactive, FXN GAA850 act inactive, MC4R antagonist inactive and MC4R ag barr inactive.
CCOc1ccccc1NC(=O)c1cc(-c2ccccn2)nc2ccccc12 was read as m5-HT2A agonist inactive, AHR activator 71, FXN GAA850 act inactive, MC4R antagonist inactive and MC4R ag barr inactive.
`O=C(C(=O)N1CCCc2ccccc21)c1c[nH]c2ccccc12` gave m5-HT2A agonist inactive, AHR activator 50, FXN GAA850 act inactive, MC4R antagonist inactive and MC4R ag barr inactive.
For CCC(C(=O)OCC(=O)NC(=O)c1ccccc1)c1ccccc1 (centres undefined) the results were m5-HT2A agonist inactive, AHR activator inactive, FXN GAA850 act inactive, MC4R antagonist inactive and MC4R ag barr inactive.
C=CCOc1ccccc1/C=N/NC(=O)c1ccc(Cl)cc1Cl was read as m5-HT2A agonist inactive, AHR activator 69.5, FXN GAA850 act inactive, MC4R antagonist inactive and MC4R ag barr inactive.
Screening O=C(N/C(=C/c1cccnc1)C(=O)N1CCCCCC1)c1cccc(Br)c1 returned m5-HT2A agonist inactive, AHR activator 48, FXN GAA850 act inactive, MC4R antagonist inactive and MC4R ag barr inactive.
CCCn1cnc2cc(NC(=O)c3ccco3)ccc21 was read as m5-HT2A agonist inactive, AHR activator 60.4, FXN GAA850 act inactive, MC4R antagonist inactive and MC4R ag barr inactive.
For CCc1cccc2c(C(=O)CSc3nnc(C4CC4)o3)c[nH]c12 the results were m5-HT2A agonist inactive, AHR activator inactive, FXN GAA850 act inactive, MC4R antagonist inactive and MC4R ag barr inactive.
For CCCc1cc(=O)[nH]c(Nc2ccc3c(c2)OCCO3)n1 the results were m5-HT2A agonist inactive, AHR activator 70.7, FXN GAA850 act inactive, MC4R antagonist inactive and MC4R ag barr inactive.
Screening Cn1ccsc1=NC(=O)c1cccc(C#N)c1 returned m5-HT2A agonist inactive, AHR activator inactive, FXN GAA850 act inactive, MC4R antagonist inactive and MC4R ag barr inactive.
